Our source for the cytotoxicity values is ChEMBL document CHEMBL4513216, “Probing the Open Global Health Chemical Diversity Library for Multistage-Active Starting Points for Next-Generation Antimalarials” (ACS Infect Dis, 2020).

The nature of this data set: Toxicity liver stage against HepG2, at 10uM. The format is cell-based. More on the design: test concentration 10 uM, cell line HepG2-A16-CD81EGFP. Particulars: human, HepG2-A16-CD81EGFP cells; read-out: INHIBITION
The method, boiled down:
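Uninfected HepG2-A16-CD81EGFP cells, 3 × 10^3 per well, 1536-well, plated on prespotted compound at 10 μM final, parasite-free screening media added to match infected plates; puromycin 10 μM positive, DMSO 0.5% negative; run in parallel with 48 h PbLuc assay at 37 °C, 5% CO2; viability by CellTiter-Glo luminescence, normalized to controls.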
Regarding `CC(=O)c1ccc(S(=O)(=O)N2CCOC(Cn3ccnc3)C2)cc1` (centres undefined), the cytotoxicity at 10 µM stood at 6.58%.
Then `O=C(NC[C@H]1OC[C@@H](NCc2ccccn2)[C@@H]1O)c1ccncc1`, with -9.77%; and `CC(C)N1CC[C@H](c2nc3ccc(C(F)(F)F)cc3[nH]2)C1`, with -2.07%.
Regarding `CC(=O)N1CC[C@H](c2nnc(Cc3c[nH]c4ccccc34)o2)C1`, the cytotoxicity at 10 µM stood at 8.12%.
In the case of `Cc1cc(CN(C)CCC(O)c2ccccc2)no1` (centres undefined) it was 0.238%.
In the case of `CCN(CC)c1nc2ccsc2c(=O)n1CCC(=O)NCc1cccs1` it was -5.27%; in that of `COc1ccc(Cl)cc1NC(=O)CN1CCc2nc(NC(C)=O)sc2C1`, -4.2%.
In the case of `Cc1ccc(C(=O)N2CCc3ncc(Cn4cccn4)n3CC2)cn1` it was 7.25%.
Take `Cc1cccc(CN2C[C@@H]3CN(C(=O)c4ccco4)C[C@@H]3C2=O)c1`: the cytotoxicity at 10 µM is -3.72%.
In the case of `CC(=O)N1CCOC2(CCCN(Cc3ccc(Cl)c(C(F)(F)F)c3)C2)C1` (centres undefined) it was 3.68%.
Then `O=C(O)CN1CCC2(CCc3ccccc32)CC1`, with -3.7%.
In the case of `Cc1nc(CO[C@@H]2CN(Cc3ccccn3)[C@@H]3COC[C@@H]32)cs1` it was 5.45%; in that of `COCC1CN(C(=O)N2CCCC2)Cc2cnn(CC3CCCC3)c21` (centres undefined), 9.23%.
In the case of `Cc1nc2c(c(=O)[nH]1)CN(Cc1ccc3c(c1)CCCN3C)CC2`, the cytotoxicity at 10 µM was -3.55%.
As for `Cc1ccc(-c2nc(C3CCN(C(=O)c4cnn(C)c4)CC3)no2)cn1`, the cytotoxicity at 10 µM was -1.55%.
Take `O=C(c1c(F)cccc1F)N1CCC[C@@H]1Cn1c(=O)oc2ccccc21`: the cytotoxicity at 10 µM amounted to 4.42%.
Then `COCC(=O)NCCc1nc2cc(-c3ccc(OC)cc3)ncn2n1`, with 10.5%.
In the case of `CNC(=O)C1(CCCc2ccccn2)CN(Cc2scnc2C)C1` it was 18%; in that of `Cc1cc(C)n(CC(=O)N2CCCC(c3cc4cccnc4[nH]3)C2)n1` (centres undefined), 8.3%; in that of `Cn1c(=O)cc(C(=O)NC(Cc2ccsc2)c2cccnc2)[nH]c1=O` (centres undefined), 0.913%.
In the case of `COCCn1cnnc1C1CCCN(c2cnccn2)C1` (centres undefined) it was -2.22%; in that of `CCS(=O)(=O)N1CCc2nc(C3CCN(C(=O)C4CC4)C3)nc(O)c2C1` (centres undefined), -25.9%; in that of `Cc1nc(O)c2nnn(C[C@H]3CCCN3C(=O)C3CCCC3)c2n1`, -26.9%.
Regarding `CN1CCN(c2ccccc2CNC(=O)Cc2cccc(F)c2)CC1`, the cytotoxicity at 10 µM was -6.29%.
Then `N#CCCN(Cc1cccnc1)C(=O)c1cc(Cl)c[nH]1`, with -18.4%; and `Cc1cnn(CC2CCN(CC(O)CN3CCC(C)CC3)CC2)c1` (centres undefined), with 5.11%; and `CC(c1ccccc1Cl)N(C(=O)CSCC(N)=O)C1CC1` (centres undefined), with -36.3%.
For `COc1cccc(CC(C)NC(=O)NC(C)C)c1` (centres undefined), the cytotoxicity at 10 µM is 4.72%.
In the case of `COc1cccc(CC(C)NC(=O)NCCNC(C)=O)c1` (centres undefined) it was 7.89%; in that of `CC(NC(=O)NCCCO)c1ccc(-c2ccncc2)cc1` (centres undefined), 6.93%; in that of `CCCn1nc(C(=O)NCc2nnc3n2CCC3)ccc1=O`, -3.18%.
Consider `CCc1nc(CN2CC(C(=O)OC)O[C@H](C)C2)cs1` (some centres undefined), for which the cytotoxicity at 10 µM is -10.9%.
In the case of `CCc1noc(C(C)N2CCN(Cc3cnc(C)cn3)CC2)n1` (centres undefined) it was -8.54%; in that of `O=C(O)c1ccn(-c2ccccc2NS(=O)(=O)c2cccc(F)c2)n1`, -18.6%.
In the case of `O=C1CN(c2ccc(CNC(=O)c3ccc[nH]3)cc2F)CCN1` it was 1.28%; in that of `O=C(c1cccnc1-n1cncn1)N1CCN(CC(F)(F)F)CC1`, 4.39%; in that of `CC(CNC(=O)NCCCc1cc(N)n(-c2ccccc2)n1)N(C)C` (centres undefined), 11.9%.
Then `CCc1nc2n(n1)CC(NCc1cnc(N(CC)CC)s1)CC2` (centres undefined), with 7.39%.
In the case of `Cc1n[nH]c(C)c1CNC(=O)N1CCCC(Cc2nccn2C)C1` (centres undefined), the cytotoxicity at 10 µM is -19.2%.
Then `Cc1cc(CSC2CCCN(c3cnn(C)c3)C2=O)no1` (centres undefined), with 29.7%.
Then `Cn1ccc2c(C(=O)N3CCC4(CCOC4)C3)cccc21` (centres undefined), with -152%; and `COc1cccc(S(=O)(=O)NC(=O)CC2CCCC2)c1`, with 3.13%.
Turning to `O=C1CCCN1CC1CCCCN1C(=O)Nc1cccnc1` (centres undefined), the cytotoxicity at 10 µM was -0.123%.
In the case of `CCc1nnc2n1CCN(CC(O)CN1CCC(C)CC1)C2` (centres undefined) it was -7.37%; in that of `CC(=O)c1c(F)cccc1NCC(O)C(C)(C)C` (centres undefined), 18.7%.
In the case of `O=S1(=O)CCN2C(=N1)Oc1ccc(Cl)cc12` it was 13.7%.
In the case of `Cc1ccccc1C1(CNC(=O)c2ccc(S(C)(=O)=O)cc2)CC1` it was -7.16%; in that of `CCOc1ccc(C#N)cc1NC(=O)N1CCOC(C(N)=O)C1` (centres undefined), 12.9%.
Regarding `COC1CCCN(C(=O)c2sc(CC(C)C)nc2C)C1` (centres undefined), the cytotoxicity at 10 µM worked out at 10.9%.
In the case of `CCN1CC2(CC1=O)CN(C(=O)NC(C)C)CCN(C(=O)C(C)C)C2` (centres undefined) it was 0.508%; in that of `CCC(C)(C)C(=O)N1C[C@@H]2C[C@@H](c3nnc(C)[nH]3)O[C@@H]2C1`, 4.79%.
In the case of `Cc1ccc2c(n1)N(Cc1cccnc1)CCN(Cc1cnn(C)c1)C2` it was 9.12%; in that of `CNC(=O)[C@@H]1C[C@@H]2CCN(Cc3ccoc3)C[C@H]2O1`, -108%.
Then `O=C(c1cscn1)N1CC[C@H]2C[C@H](c3nnc(C4CC4)o3)O[C@@H]2C1`, with -111%; and `O=C(c1ccco1)N1CC[C@@H]2[C@H]1CCC(=O)N2c1ccccc1`, with -110%.
As to `COc1ccc(C2(C(=O)N3CC[C@@]4(O)CCNC[C@H]4C3)CCCC2)cc1`, the cytotoxicity at 10 µM was found to be 6.03%.
Then `CCc1nc(C)c(CN2CCN(c3ncnc4scc(C)c34)CC2)[nH]1`, with 16.4%; and `Cc1cc2cc(NC(=O)Cn3ncc(N4CCCC4)cc3=O)ccc2o1`, with -0.273%; and `CCCn1cnnc1CNC(=O)C1COc2cc(OC)ccc2C1` (centres undefined), with 3.21%.
Then `CCc1nnc(CN(CC)C(=O)C(C)n2ccnc2C(C)C)o1` (centres undefined), with 6.23%.
In the case of `Cc1nc(C(C)C)sc1CNC(=O)CCCN1CCCCC1` it was -13.8%.
Take `O=C(O)C1(Oc2ccccc2F)CCN(C/C=C/c2ccco2)CC1`: the cytotoxicity at 10 µM was -6.49%.
Then `Clc1ccccc1OC1CCN(CC2CCOC2)CC1` (centres undefined), with -9.85%.
In the case of `CCOCC(=O)NC(C)c1cc(C)ccc1C` (centres undefined) it was 5.6%; in that of `O=C(NCCN1CCOC1=O)c1cc(-c2ccccc2)on1`, 12.3%; in that of `CCCc1cc(N2CCC(NCCc3ccc(O)cc3)CC2)nc(C)n1`, -6%.
In the case of `Cn1cc(CN2CCCC(CCc3c(F)cccc3F)C2)cn1` (centres undefined) it was -7.55%; in that of `NC(=O)c1cc2c(nc1-c1ccoc1)CCC2`, 0.562%; in that of `Cc1n[nH]c(C)c1Sc1ccccc1NC(=O)N1CCOCC1`, 4.63%.
With `CC(C)[C@@H]1CN(S(=O)(=O)c2cccc(C(=O)O)c2)C[C@H]1N(C)C`, the cytotoxicity at 10 µM is -39.1%.
On to `O=C(c1cc(COc2ccc3c(c2)OCO3)[nH]n1)N1CCCCO1`, for which the cytotoxicity at 10 µM is -2.47%.
Regarding `Cc1cnc(N2CC[C@@]3(O)CCCC[C@H]3C2)nc1-c1ccnn1C`, the cytotoxicity at 10 µM came to 0.276%.
In the case of `COc1ccnc(N2CCC3(CCCN(CC4CC4)C3=O)C2)n1` (centres undefined) it was 1.13%.
`c1cnnc(N2CCCC2CNCc2nc(-c3ccco3)no2)c1` (centres undefined): the cytotoxicity at 10 µM was -10.2%.
Then `COC(=O)c1cc(C(=O)N2CCN(C)CC2)n(-c2ccccc2)n1`, with -13.2%; and `CC(NC(=O)CSCC(=O)Nc1ccccc1)c1ccccc1` (centres undefined), with -6.17%.
For the compound `Cc1nc2ccnn2c(C)c1CCC(=O)N1CCN(C2CC2)CC1`, the cytotoxicity at 10 µM was -7.2%.
Then `Cc1cccc(OCCNC(=O)CN2CCCC2Cn2cccn2)c1` (centres undefined), with -9.46%; and `Cc1cc(C)c(CNC(=O)NCc2ccc3c(c2)CCC3)c(=O)[nH]1`, with 10.4%; and `CCNc1cc2c(nn1)CCN(C(=O)CC1CCCCC1)C2`, with -10.3%.
Then `Cc1nc(CN2CCN(C(=O)c3ccn(C)c(=O)c3)CC2)cs1`, with 1.73%; and `CCC1CN(C(=O)NCCOc2ccc3c(c2)OCO3)CCO1` (centres undefined), with -4.25%.
In the case of `Cc1cn2c(n1)CCC(NC(=O)c1nc(C)ncc1Cl)C2` (centres undefined), the cytotoxicity at 10 µM was -3.13%.
In the case of `OCC1CCCN1c1cc(N2CCc3ccccc3C2)ncn1` (centres undefined) it was 2.53%; in that of `Cn1cc(CN2CC[C@H]3O[C@H](C(=O)Nc4cnccn4)CC[C@H]32)cn1`, -135%; in that of `O=C1C[C@H]2[C@@H](CCN2C(=O)c2ccccc2)N1CCN1CCOCC1`, -3.33%.
Then `Cc1occc1C(=O)N1CCC2(CC1)CN(Cc1nccs1)CCO2`, with 5.22%; and `COCCN1C[C@@H]2[C@@H](OC)CCN(Cc3ccsc3)[C@@H]2C1`, with 2.78%; and `CN1CC(=O)N(c2cnn(C)c2)CC12CCN(CC1CC1)C2` (centres undefined), with 7.6%.
Then `CCCS(=O)(=O)N1C[C@@H](Oc2ncccc2F)[C@H]2OCCC[C@H]21`, with 2.95%; and `CCOCc1nnc2n1CCN(Cc1c(C)noc1C)CC2`, with -95.3%; and `CC(C)C(=O)N1CCCC2(C1)CN(c1nncs1)CCO2` (centres undefined), with -104%.
Turning to `O=C(NC[C@]12COC[C@H]1CN(CC1CCOCC1)C2)c1ccccc1`, the cytotoxicity at 10 µM was -5.15%.
With `CSc1ncccc1C(=O)N1C[C@@H]2CC[C@H]1CN(C(=O)N(C)C)C2`, the cytotoxicity at 10 µM stood at 1.71%.
